Results reported in ChEMBL document CHEMBL2034960, “Bryonolic acid transcriptional control of anti-inflammatory and antioxidant genes in macrophages in vitro and in vivo” (J Nat Prod, 2012).
Activity calls are given as the source filed them. The calls are words filed in the database; no cut-off is given here.

Legend:
RAW264.7 [1] = test: Antiinflammatory activity in mouse RAW264.7 cells assessed as inhibition of LPS-induced nitric oxide production at 50 to 100 uM after 24 hrs by Griess method; assay type: functional; parameters: scale not given: the % may be the effect or the level left
RAW264.7 [2] = test: Antioxidant activity in LPS-stimulated mouse RAW264.7 cells assessed as induction of HO-1 mRNA expression at 100 uM after 4 hrs by RT-PCR analysis; assay type: functional, cell-based
RAW264.7 [3] = test: Cytotoxicity against mouse RAW264.7 cells at 100 uM after 8 hrs by MTT assay; assay type: cell-based; conditions: raw264.7, 8 h
[4] = molecular target: T1, Nuclear factor erythroid 2-related factor 2 (Mus musculus) (UniProt Q60795); test: Induction of Nrf2-mediated HO1 mRNA expression in mouse RAW264.7 cells at 100 uM after 2 to 4 hrs by quantitative RT-PCR analysis relative to control; assay type: cell-based
T1 sequence (whole entry): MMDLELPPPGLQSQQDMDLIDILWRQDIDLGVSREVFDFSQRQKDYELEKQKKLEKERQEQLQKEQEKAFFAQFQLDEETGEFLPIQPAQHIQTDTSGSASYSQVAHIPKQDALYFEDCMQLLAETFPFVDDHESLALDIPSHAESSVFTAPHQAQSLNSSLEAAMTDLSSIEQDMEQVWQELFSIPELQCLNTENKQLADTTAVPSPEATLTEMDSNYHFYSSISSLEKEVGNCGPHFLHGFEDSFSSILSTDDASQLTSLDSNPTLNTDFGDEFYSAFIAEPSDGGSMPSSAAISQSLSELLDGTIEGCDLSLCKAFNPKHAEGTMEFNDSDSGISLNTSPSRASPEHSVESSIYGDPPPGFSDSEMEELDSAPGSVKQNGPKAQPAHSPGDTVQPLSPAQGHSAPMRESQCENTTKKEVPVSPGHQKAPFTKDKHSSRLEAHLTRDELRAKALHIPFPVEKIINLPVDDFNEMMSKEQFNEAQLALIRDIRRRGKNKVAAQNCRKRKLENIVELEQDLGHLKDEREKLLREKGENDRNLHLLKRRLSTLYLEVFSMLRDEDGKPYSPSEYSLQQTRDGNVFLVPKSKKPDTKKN

[5] = molecular target: T1, Nuclear factor erythroid 2-related factor 2 (Mus musculus); test: Induction of Nrf2-mediated HO1 mRNA expression in mouse RAW264.7 cells at 100 uM after 24 hrs by quantitative RT-PCR analysis relative to control; assay type: cell-based
[6] = molecular target: T1, Nuclear factor erythroid 2-related factor 2 (Mus musculus); test: Induction of Nrf2-mediated NQO1 mRNA expression in mouse RAW264.7 cells at 100 uM after 2 to 4 hrs by quantitative RT-PCR analysis relative to control; assay type: cell-based
[7] = molecular target: T1, Nuclear factor erythroid 2-related factor 2 (Mus musculus); test: Induction of Nrf2-mediated NQO1 mRNA expression in mouse RAW264.7 cells at 100 uM after 24 hrs by quantitative RT-PCR analysis relative to control; assay type: cell-based
Procedure, shortened: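 RAW 264.7 cells (DMEM, 10% FBS, 37°C, 5% CO2) exposed to 100 μM compound for a series of time points without stated LPS activation. Total RNA isolated, converted to cDNA, and NQO1 quantified by TaqMan real-time RT-PCR using mouse-specific assays. Fold change versus control derived by the ΔΔCt relative quantification method (40 cycles, 95/60 °C).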

[8] = molecular target: T1, Nuclear factor erythroid 2-related factor 2 (Mus musculus); test: Induction of Nrf2-mediated CAT mRNA expression in mouse RAW264.7 cells at 100 uM after 4 to 20 hrs by quantitative RT-PCR analysis relative to control; assay type: cell-based
[9] = molecular target: T1, Nuclear factor erythroid 2-related factor 2 (Mus musculus); test: Induction of Nrf2 in mouse RAW264.7 cells assessed as […] in CAT mRNA expression at 100 uM after 24 hrs by quantitative RT-PCR analysis relative to control; assay type: cell-based

SMILES	Activity (RAW264.7 [1])	Activity (RAW264.7 [2])	Activity (RAW264.7 [3])	Activity [4]	Activity [5]	Activity [6]	Activity [7]	Activity [8]	Activity [9]
CC1(C)CC[C@]2(C(=O)O)CC[C@]3(C)C(=CC[C@@H]4[C@@]5(C)CC[C@H](O)C(C)(C)[C@@H]5CC[C@]43C)[C@@H]2C1 [OLEANOLIC_ACID]	85%	Active	Non-toxic	Active	inactive	Active	inactive	Active	inactive
CC1(C)[C@@H](O)CC[C@]2(C)[C@H]3C(=O)C=C4[C@@H]5C[C@@](C)(C(=O)O)CC[C@]5(C)CC[C@@]4(C)[C@]3(C)CC[C@@H]12 [ENOXOLONE]			Toxic						
